Experimental data taken from ChEMBL document CHEMBL3351343, “Synthesis and biological evaluation of novel sigma-1 receptor antagonists based on pyrimidine scaffold as agents for treating neuropathic pain” (J Med Chem, 2014).

Assays:
Mus musculus [1] = experiment: Antinociceptive activity in Kun Ming mouse pain model assessed as reduction in licking and biting time during phase-1 at 80 mg/kg, ip administered 15 mins prior to formalin challenge relative to vehicle-treated control; assay type: functional; settings: route intraperitoneal
Summary of the method: (§1)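 Kun Ming mice (20 ± 2.0 g), 10–12 per group, given vehicle (30% PEG 400) or drug ip at 10 mL/kg 15 min before intraplantar formalin. Time spent licking or biting the injected paw scored at 0–5 min (phase I) and 15–45 min (phase II). Effect (%) = (LTV − LTD)/LTV × 100.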

Mus musculus [2] = experiment: Antinociceptive activity in Kun Ming mouse pain model assessed as reduction in licking and biting time during phase-2 at 80 mg/kg, ip administered 15 mins prior to formalin challenge relative to vehicle-treated control; assay type: functional; settings: route intraperitoneal; summary of the method: as §1
[3] = molecular target: Sigma non-opioid intracellular receptor 1 (Cavia porcellus, UniProt Q60492); experiment: Displacement of [3H]-(+)-pentazocine from sigma-1 receptor in Dunkin Hartley guinea pig brain membranes after 180 mins by liquid scintillation counting analysis; set-up: species or system Membrane
[4] = Displacement of [3H]-DTG from sigma-2 receptor in Dunkin Hartley guinea pig brain membrane after 120 mins by liquid scintillation counting analysis in presence of (+)-SKF10047; set-up: species or system Cavia porcellus
Cavia porcellus = species on record: Cavia porcellus; experiment: Selectivity ratio of Ki for Dunkin Hartley guinea pig brain sigma-2 receptor to Ki for Dunkin Hartley guinea pig brain sigma-1 receptor
[5] = Acute toxicity in po dosed Kun Ming mouse after 24 hrs; assay type: organism-based; settings: in vivo

Sigma non-opioid intracellular receptor 1, sequence (Q60492 whole entry): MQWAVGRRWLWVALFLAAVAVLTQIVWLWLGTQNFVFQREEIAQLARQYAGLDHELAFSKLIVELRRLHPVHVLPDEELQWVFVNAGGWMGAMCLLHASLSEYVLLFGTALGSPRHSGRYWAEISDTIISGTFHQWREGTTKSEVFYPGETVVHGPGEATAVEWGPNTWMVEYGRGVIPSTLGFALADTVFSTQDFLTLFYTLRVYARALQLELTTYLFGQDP

Ki [3] [nM]	Ki [4] [nM]	Ratio Ki (Cavia porcellus)	SMILES	Time (Mus musculus [1]) [s]	Time (Mus musculus [2]) [s]	LD50 at 24 h [5] [mg/kg]
–	–	–	Cc1cc(OCCN2CCOCC2)nn1-c1ccc2ccccc2c1	10.65	33.16	–
462	1760	3.8	Cc1cc(OCCCN2CCC(O)CC2)nc(-c2ccccc2)n1	–	–	–
38.8	1070	27.5	CCCN(CCC)CCCOc1cc(C)nc(-c2ccccc2)n1	–	–	–
319	1490	4.7	Cc1cc(OCCCN2CCC(=O)CC2)nc(-c2ccccc2)n1	–	–	–
47.1	1320	28	CCN(CC)CCCOc1cc(C)nc(-c2ccccc2)n1	–	–	–
34.9	1460	41.7	CCCc1cc(OCCCN2CCCCC2)nc(-c2ccccc2)n1	–	–	–
39.5	1330	33.6	Cc1nc(C2CC2)nc(OCCCN2CCCCC2)c1Cl	–	–	–
151	1210	8	Cc1cc(OCCCN2CCNCC2)nc(-c2ccccc2)n1	–	–	–
58.8	1080	18.4	Cc1nc(C)c(Cl)c(OCCCN2CCCCC2)n1	–	–	–
116	1450	12.5	Cc1cc(OC/C=C/CN2CCOCC2)nc(-c2ccccc2)n1	–	–	–
89.8	> 2000	–	Cc1nc(-c2ccc(Cl)c(Cl)c2)nc(OCCCN2CCCCC2)c1Cl	–	–	–
19.3	892	46.2	COc1cc(OCCCN2CCCC2)nc(-c2ccccc2)n1	–	–	–
> 2000	> 2000	–	Cc1cc(OCCCN2CCN(C(=O)OC(C)(C)C)CC2)nc(-c2ccccc2)n1	–	–	–
95.2	1070	11.2	Cc1cc(OCCCCN2CCOCC2)nc(-c2ccccc2)n1	–	–	–
735	> 2000	–	c1ccc(-c2cc(OCCCN3CCCC3)nc(-c3ccccc3)n2)cc1	–	–	–
187	1100	5.9	Cc1ncnc(OCCCN2CCCCC2)c1Cl	–	–	–
188	1840	9.7	CC(C)c1cc(OCCCN2CCCCC2)nc(-c2ccccc2)n1	–	–	–
486	1640	3.4	Cc1cc(OCC(O)CN2CCOCC2)nc(-c2ccccc2)n1 (centres undefined)	–	–	–
> 2000	> 2000	–	Cc1cc(OCCCN2CCN(c3ccccc3)CC2)nc(-c2ccccc2)n1	–	–	–
16.7	1420	84.7	Cc1cc(OCCCN2CCC(C)CC2)nc(-c2ccccc2)n1	–	–	–
–	1290	332	COc1ccc(-c2nc(C)c(Cl)c(OCCCN3CCCCC3)n2)cc1	–	–	–
19.3	892	46.2	COc1cc(OCCCN2CCCCC2)nc(-c2ccccc2)n1	–	–	–
11.8	1050	89.1	Cc1cc(OCCCN2CCCCC2)nc(-c2ccccc2)n1	–	–	–
218	1090	5	CC(C)c1cc(OCCCN2CCCC2)nc(-c2ccccc2)n1	–	–	–
9.51	1220	128	Cc1nc(-c2ccccc2)nc(OCCCN2CCCCC2)c1C	–	–	–

Ki [3] [nM]	Ki [4] [nM]	Ratio Ki (Cavia porcellus)	SMILES	Time (Mus musculus [1]) [s]	Time (Mus musculus [2]) [s]	LD50 at 24 h [5] [mg/kg]
30.2	1660	55	Cc1cc(OCCCN2CC(C)CC(C)C2)nc(-c2ccccc2)n1 (centres undefined)	–	–	–
> 2000	> 2000	–	Cc1cc(OCCCCCCN2CCOCC2)nc(-c2ccccc2)n1	–	–	–
3.51	1190	340	Cc1nc(-c2ccccc2)nc(OCCCN2CCCC2)c1F	–	–	–
3.75	1360	363	Cc1nc(-c2ccccc2)nc(OCCCN2CCCCC2)c1F	–	–	–
389	> 2000	–	Cc1cc(OCCCCCN2CCOCC2)nc(-c2ccccc2)n1	–	–	–
11.4	1280	112	Cc1nc(-c2ccccc2)nc(OCCCN2CCCC2)c1C	–	–	–
0.97	943	–	Cc1nc(-c2ccc(F)c(F)c2)nc(OCCCN2CCCCC2)c1Cl	–	–	–
278	> 2000	–	c1ccc(-c2nc(OCCCN3CCCC3)cc(C3CC3)n2)cc1	–	–	–
422	1920	4.6	Cc1cc(OCCOCCN2CCOCC2)nc(-c2ccccc2)n1	–	–	–
102	> 2000	–	Cc1nc(-c2ccc3ccccc3c2)nc(OCCCN2CCCCC2)c1Cl	–	–	–
38.9	1400	35.8	CCCc1cc(OCCCN2CCCC2)nc(-c2ccccc2)n1	–	–	–
27.6	1330	48	FC(F)(F)c1cc(OCCCN2CCCCC2)nc(-c2ccccc2)n1	–	–	–
22.7	1320	58.3	Cc1cc(OCCCN2CCN(C)CC2)nc(-c2ccccc2)n1	–	–	–
253	> 2000	–	c1ccc(-c2nc(OCCCN3CCCCC3)cc(C3CC3)n2)cc1	–	–	–
36.3	949	26.1	Cc1cc(OCCCN2CCOCC2)nc(-c2ccccc2)n1	–	–	–
22.4	1430	63.8	CCc1cc(OCCCN2CCCC2)nc(-c2ccccc2)n1	–	–	–
966	> 2000	–	c1ccc(-c2cc(OCCCN3CCCCC3)nc(-c3ccccc3)n2)cc1	–	–	–
27.6	1330	48	FC(F)(F)c1cc(OCCCN2CCCC2)nc(-c2ccccc2)n1	–	–	–
82.3	> 2000	–	Cc1cc(OCCCN(C)C)nc(-c2ccccc2)n1	–	–	–
20.5	1140	55.6	CCc1cc(OCCCN2CCCCC2)nc(-c2ccccc2)n1	–	–	–
30.6	1180	38.5	CCN1CCN(CCCOc2cc(C)nc(-c3ccccc3)n2)CC1	–	–	–
377	> 2000	–	Cc1cc(OCCCN2C(C)(C)CCCC2(C)C)nc(-c2ccccc2)n1	–	–	–
13.6	1250	92.1	Cc1cc(OCCCN2CCCC2)nc(-c2ccccc2)n1	–	–	–
> 2000	> 2000	–	Cc1cc(OCCN2CCOCC2)nc(-c2ccccc2)n1	–	–	–
18.7	1300	69.2	Cc1cc(OCCCN2CCCN(C)CC2)nc(-c2ccccc2)n1	–	–	–

SMILES	Ki [3] [nM]	Ki [4] [nM]	Ratio Ki (Cavia porcellus)	Time (Mus musculus [1]) [s]	Time (Mus musculus [2]) [s]	LD50 at 24 h [5] [mg/kg]
Cc1ccc(-c2nc(C)c(Cl)c(OCCCN3CCCCC3)n2)cc1	1.96	1550	–	–	–	1680
Cc1nc(-c2ccccc2)nc(OCCCN2CCCC2)c1Cl	4.02	1680	–	–	–	> 2000
Cc1nc(-c2ccc(C(F)(F)F)cc2)nc(OCCCN2CCCCC2)c1Cl	4.42	1780	–	–	–	377
Cc1nc(-c2ccccc2)nc(OCCCN2CCCCC2)c1Cl	2.33	1650	–	–	–	440
Cc1nc(-c2ccc(F)cc2)nc(OCCCN2CCCCC2)c1Cl	1.14	1330	–	–	–	884
